The record followed here is ChEMBL document CHEMBL4304801, “ω-Hydroxy isoprenoid bisphosphonates as linkable GGDPS inhibitors” (Bioorg Med Chem Lett, 2019).

In assay [1] the target is T1, Geranylgeranyl pyrophosphate synthase (Homo sapiens, UniProt O95749).
T1 sequence (O95749 whole entry): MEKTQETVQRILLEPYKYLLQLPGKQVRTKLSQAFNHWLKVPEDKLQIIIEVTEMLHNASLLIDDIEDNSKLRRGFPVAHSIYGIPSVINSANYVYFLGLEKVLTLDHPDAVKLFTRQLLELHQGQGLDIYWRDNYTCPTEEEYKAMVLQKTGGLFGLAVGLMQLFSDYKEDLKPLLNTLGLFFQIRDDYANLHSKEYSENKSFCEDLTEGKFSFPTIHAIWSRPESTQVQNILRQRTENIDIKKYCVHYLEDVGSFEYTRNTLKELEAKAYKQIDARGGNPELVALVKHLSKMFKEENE
Nature of the assay: Inhibition of GGDPS (unknown origin) using [14C] IPP and FPP as substrate preincubated for 10 mins followed by substrate addition and measured after 30 min by scintillation counting method. The essentials:
(§1)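 Recombinant enzyme donated by outside labs, assayed by a previously described method; each concentration run in duplicate over multiple concentrations, three independent experiments.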

Assay [2] deals with T2, Farnesyl pyrophosphate synthase (Homo sapiens, UniProt P14324).
T2 sequence (P14324 whole entry): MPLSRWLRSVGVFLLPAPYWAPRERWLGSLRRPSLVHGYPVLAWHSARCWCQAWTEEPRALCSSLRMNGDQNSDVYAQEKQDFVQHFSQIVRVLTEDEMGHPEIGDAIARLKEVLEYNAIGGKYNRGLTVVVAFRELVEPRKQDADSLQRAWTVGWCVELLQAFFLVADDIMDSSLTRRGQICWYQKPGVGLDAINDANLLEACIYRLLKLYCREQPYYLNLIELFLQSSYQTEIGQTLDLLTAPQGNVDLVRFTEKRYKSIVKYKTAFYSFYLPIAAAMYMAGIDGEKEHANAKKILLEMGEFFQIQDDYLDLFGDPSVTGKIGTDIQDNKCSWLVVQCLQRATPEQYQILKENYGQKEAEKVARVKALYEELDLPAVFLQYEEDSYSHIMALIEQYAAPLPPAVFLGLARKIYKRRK
Nature of the assay: Inhibition of FDPS (unknown origin) using [14C] IPP and GPP as substrate preincubated for 10 mins followed by substrate addition and measured after 30 min by scintillation counting method. The method in brief:
as §1

For a further assay, the species on record is Homo sapiens. Briefly: Selectivity ratio of IC50 for FDPS (unknown origin) to IC50 for GGDPS (unknown origin).
The target of assay [3] is T3, Geranylgeranyl pyrophosphate synthase (Homo sapiens) (UniProt O95749).
T3 sequence (whole entry): T1 sequence (O95749 whole entry)
Briefly: Inhibition of GGPPs in human RPMI8226 cells assessed as disruption of Rap1a geranylgeranylation measured after 48 hrs by immunoblot analysis. In kind it is cell-based. The essentials: (§2)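 Whole-cell lysates made in RIPA buffer (0.15 M NaCl, 1% deoxycholate, 0.1% SDS, 1% Triton X-100, 0.05 M Tris HCl) with protease/phosphatase inhibitors; protein by BCA; equal protein run on SDS-PAGE, PVDF transfer, primary antibodies, HRP secondaries, ECL detection of Rap1a with β-tubulin as loading reference.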
On the technique in general: Immunoblotting shows a protein as a band on a membrane.

Assay [4] deals with T3, Geranylgeranyl pyrophosphate synthase (Homo sapiens). Nature of the assay: Inhibition of GGPPs in human RPMI8226 cells assessed as disruption of Rab geranylgeranylation by ELISA. In kind it is cell-based. (In general: An ELISA detects its analyte on a solid surface through an enzyme-linked reagent.)
The target is the same in assay [5]. Briefly: Inhibition of GGPPs in human RPMI8226 cells assessed as disruption of Rap1a geranylgeranylation at 1 to 10 uM after 48 hrs by immunoblot analysis. The class given is cell-based. The method in brief: as §2
Assay [6] shares this target. Briefly: Inhibition of GGPPs in human MM1S cells assessed as disruption of Rap1a geranylgeranylation at 1 to 10 uM after 48 hrs by immunoblot analysis. In kind it is cell-based. The essentials:
as §2

Each structure is given as a SMILES string. Calls of active or inactive are those of the source. The rule behind the calls is not given here.

By IC50 is commonly meant the midpoint of a concentration-inhibition curve. A higher IC50 goes with weaker potency in that assay.

Consider `C/C(=C/CCn1cc(CC(C)(P(=O)(O)O)P(=O)(O)O)nn1)CC/C=C(\C)CO`, for which the concentration for half-maximal inhibition (IC50) in assay [1] was 0.67 µM; in assay [2] it was 81.4 µM. Further, in the assay listed under Homo sapiens, the Ratio IC50 stood at 121. The inhibition entry in assay [3] and in assay [4] was “Dose-dependent effect” throughout. In addition, the MEC in assay [4] was found to be 0.25 µM.
On to `CC(=CCn1cc(CC(P(=O)(O)O)P(=O)(O)O)nn1)CC/C=C(\C)CO`, for which the IC50 came to 11.6 µM in assay [1] and 91.2 µM in assay [2]. In addition, in the assay listed under Homo sapiens, the Ratio IC50 stood at 8. The inhibition result in assay [3] and in assay [4] was “Dose-dependent effect” in each case. The MEC in assay [4] is 10 µM. Moreover, the inhibition entry in assay [5] and in assay [6] was “Active” throughout.
